A value given as a limit tells only on which side of the number the result lay.

This experiment addresses T1, fMet-Leu-Phe receptor (Homo sapiens) (UniProt P21462).
T1 sequence (whole entry): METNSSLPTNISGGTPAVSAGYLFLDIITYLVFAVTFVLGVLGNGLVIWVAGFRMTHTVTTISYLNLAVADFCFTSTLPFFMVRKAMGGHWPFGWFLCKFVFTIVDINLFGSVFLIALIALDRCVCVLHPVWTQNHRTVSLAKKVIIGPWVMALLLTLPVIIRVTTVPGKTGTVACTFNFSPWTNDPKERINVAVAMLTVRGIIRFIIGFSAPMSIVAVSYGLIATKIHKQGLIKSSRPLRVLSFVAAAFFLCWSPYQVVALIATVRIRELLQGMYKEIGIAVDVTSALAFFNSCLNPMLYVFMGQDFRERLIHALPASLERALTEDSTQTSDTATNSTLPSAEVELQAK
As to the kind of experiment: Inhibitory activity against Human formylpeptide receptor (FPR) of human leukemia HL-60 cells. In kind it is cell-based. Summed up:
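HL-60 cells differentiated 48 h with 0.2 mM dibutyryl cAMP, washed, then treated with 5 μM cytochalasin B (5–10 min, 37 °C). Stimulated 10 min with 30 nM f-MLF. N-acetyl-β-D-glucosaminidase release read at 410 nm on p-nitrophenyl substrate after spontaneous-release subtraction. Duplicate wells; IC20/IC50 as mean ± SD of independent experiments.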
In turn, `CC[C@@H]1NC(=O)[C@H]([C@H](O)[C@H](C)C/C=C/CO)N(C)C(=O)[C@H](C(C)C)N(C)C(=O)[C@H](CC(C)C)N(C)C(=O)[C@H](CC(C)C)N(C)C(=O)[C@@H](C)NC(=O)[C@H](C)NC(=O)[C@@H](CC(C)C)N(C)C(=O)[C@@H](C(C)C)NC(=O)[C@@H](CC(C)C)N(C)C(=O)CN(C)C1=O` registered an IC20 of more than 10 µM.
Under `C/C=C/C[C@@H](C)[C@@H](O)[C@H]1C(=O)N[C@@H]([C@@H](C)O)C(=O)N(C)CC(=O)N(C)[C@H](CC(C)C)C(=O)N[C@@H]([C@@H](C)CC)C(=O)N(C)[C@H](CC(C)C)C(=O)N[C@@H](C)C(=O)N[C@](O)(C(C)C)C(=O)N(C)[C@@H](CC(C)C)C(=O)N[C@@H](CC(C)C)C(=O)N(C)[C@@H](C(C)C)C(=O)N1C` stands 0.29 µM.
Under `C/C=C/C[C@@H](C)[C@@H](O)[C@H]1C(=O)N[C@@H](CC)C(=O)N(C)CC(=O)N(C)[C@H](CC(C)C)C(=O)N[C@H](C(C)C)C(=O)N(C)[C@H](CC(C)C)C(=O)N[C@@H](C)C(=O)N[C@H](C)C(=O)N(C)[C@@H](CC(C)C)C(=O)N(C)[C@@H](CC(C)C)C(=O)N(C)[C@@H]([C@@H](C)CC)C(=O)N1C` stands 2.9 µM; under `C/C=C/C[C@@H](C)[C@@H](O)[C@H]1C(=O)N[C@@H](CCC)C(=O)N(C)CC(=O)N(C)[C@H](CC(C)C)C(=O)N[C@H](C(C)C)C(=O)N(C)[C@H](CC(C)C)C(=O)N[C@@H](C)C(=O)N[C@H](C)C(=O)N(C)[C@@H](CC(C)C)C(=O)N[C@@H](CC(C)C)C(=O)N(C)[C@@H](C(C)C)C(=O)N1C`, 0.66 µM.
The value for `CC/C=C/C[C@@H](C)[C@@H](O)[C@H]1C(=O)N[C@@H](CC)C(=O)N(C)[C@@H](Cc2ccccc2)C(=O)N(C)[C@H](CC(C)C)C(=O)N[C@H](C(C)C)C(=O)N(C)[C@H](CC(C)C)C(=O)N[C@@H](C)C(=O)N[C@H](C)C(=O)N(C)[C@@H](CC(C)C)C(=O)N(C)[C@@H](CC(C)C)C(=O)N(C)[C@@H](C(C)C)C(=O)N1C` was more than 10 µM.
The compound `C/C=C/C[C@@H](C)[C@@H](O)[C@H]1C(=O)N[C@@H]([C@@H](C)O)C(=O)N(C)CC(=O)N(C)[C@H](CC(C)C)C(=O)N[C@@H](CC(C)C)C(=O)N(C)[C@H](CC(C)C)C(=O)N[C@@H](C)C(=O)N[C@H](C)C(=O)N(C)[C@@H](CC(C)C)C(=O)N[C@@H](CC(C)C)C(=O)N(C)[C@@H](C(C)C)C(=O)N1C` came in with an IC20 of 0.2 µM.
The value for `C/C=C/C[C@@H](C)[C@@H](O)[C@H]1C(=O)N[C@@H]([C@@H](C)O)C(=O)N(C)CC(=O)N(C)[C@H](CC(C)C)C(=O)N[C@H](C(C)C)C(=O)N(C)[C@H](CC(C)C)C(=O)N[C@@H](C)C(=O)N[C@H](C)C(=O)N(C)[C@@H](CC(C)C)C(=O)N(C)[C@@H](CC(C)C)C(=O)N[C@@H](C(C)C)C(=O)N1C` was 6.4 µM; that for `CC/C=C/C[C@@H](C)[C@@H](O)[C@H]1C(=O)N[C@@H]([C@@H](C)O)C(=O)N(C)CC(=O)N(C)[C@H](CC(C)C)C(=O)N[C@H](C(C)C)C(=O)N(C)[C@H](CC(C)C)C(=O)N[C@@H](C)C(=O)N[C@H](C)C(=O)N(C)[C@@H](CC(C)C)C(=O)N(C)[C@@H](CC(C)C)C(=O)N(C)[C@@H](C(C)C)C(=O)N1C` was 2.2 µM.
Under `C/C=C/C[C@@H](C)[C@@H](O)[C@H]1C(=O)N[C@@H](C(C)C)C(=O)N(C)CC(=O)N(C)[C@H](CC(C)C)C(=O)N[C@H](C(C)C)C(=O)N(C)[C@H](CC(C)C)C(=O)N[C@@H](C)C(=O)N[C@H](C)C(=O)N(C)[C@@H](CC(C)C)C(=O)N[C@@H](CC(C)C)C(=O)N(C)[C@@H](C(C)C)C(=O)N1C` stands 1.4 µM; under `C/C=C/C[C@@H](C)[C@@H](O)[C@H]1C(=O)N[C@@H]([C@@H](C)O)C(=O)N(C)CC(=O)N[C@@H](C(C)C)C(=O)N[C@H](C(C)C)C(=O)N(C)[C@H](CC(C)C)C(=O)N[C@@H](C)C(=O)N[C@H](C)C(=O)N(C)[C@@H](CC(C)C)C(=O)N(C)[C@@H](CC(C)C)C(=O)N(C)[C@@H](C(C)C)C(=O)N1C`, more than 10 µM.

(Values after ChEMBL document CHEMBL1135620, “Cyclosporins: structure-activity relationships for the inhibition of the human FPR1 formylpeptide receptor” (J Med Chem, 2002).)
